Source: PMC6392825 (ChemistryOpen, 2019)
Converted amounts (≈) assume the structure as drawn.

Legend:
[1] = Water solubility, shake flask method, 0.1 M phosphate buffer pH 6.8; format: physicochemical; conditions: 37 °C, pH 6.8, aqueous buffer, thermodynamic from solid
[2] = Chemical antioxidant capacity, FRAP assay
HepG2 [3] = experiment: Cytotoxicity, mitochondrial activity; format: cell-based; conditions: Homo sapiens, HepG2, 72 h, read-out: IC50 MTT
How it was run: (§1)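 Seeded at 20000 cells/well in DMEM and grown 24 h at 37 °C, 10% CO2. Medium was then replaced with serum-free medium holding test compound (25 mM DMSO stock) at various concentrations for 72 h, in triplicate; doxorubicin was the positive control. MTT (5 mg/mL stock in PBS) added for 2 h, formazan dissolved in DMSO, A570. IC50 derived from % surviving cells, reported as mean ± SD combined with SRB data.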

HT‐29 [4] = experiment: Cytotoxicity, mitochondrial activity; format: cell-based; conditions: Homo sapiens, HT-29, 72 h, read-out: IC50 MTT
How it was run: as §1

Caco‐2 [5] = experiment: Cytotoxicity, mitochondrial activity; format: cell-based; conditions: Homo sapiens, Caco-2, 72 h, read-out: IC50 MTT
How it was run: as §1

EA.hy926 [6] = experiment: Cytotoxicity, mitochondrial activity; format: cell-based; conditions: Homo sapiens, EA.hy 926, 72 h, read-out: IC50 MTT
How it was run: as §1

HepG2 [7] = experiment: Cell growth inhibition, protein content; format: cell-based; conditions: Homo sapiens, HepG2, 72 h, read-out: IC50 SRB
How it was run: (§2)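 Cell lines from ATCC, grown in DMEM+glutamax with 1% NEAA, 1% P/S and 10% FBS at 37 °C, 10% CO2. Seeded at 20000 cells/well for 24 h, then exposed to test compound (25 mM DMSO stock) for three days. Fixed with cold TCA for 1 h at 4 °C, stained 30 min with 0.4% SRB in 1% acetic acid, dissolved in 10 mM Tris, A490. Triplicate; IC50 given as mean ± SD combined with MTT data (n ≥ 3).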

HT‐29 [8] = experiment: Cell growth inhibition, protein content; format: cell-based; conditions: Homo sapiens, HT-29, 72 h, read-out: IC50 SRB
How it was run: as §2

Caco‐2 [9] = experiment: Cell growth inhibition, protein content; format: cell-based; conditions: Homo sapiens, Caco-2, 72 h, read-out: IC50 SRB
How it was run: as §2

EA.hy926 [10] = experiment: Cell growth inhibition, protein content; format: cell-based; conditions: Homo sapiens, EA.hy 926, 72 h, read-out: IC50 SRB
How it was run: as §2

HepG2 [11] = experiment: Intracellular ROS assay; format: cell-based; conditions: for activity at 1 µM / activity at 10 µM: Homo sapiens, HepG2, read-out: Intracellular ROS, percentage compared to the untreated control cells (ROS/SRB); for change of intracellular ROS in words: HepG2, vs untreated control, 10 and 1 μM
How it was run: (§3)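 Cells seeded at 20000/well and grown 24 h at 37 °C, 10% CO2, then treated with test compound at 10 and 1 μM in serum-free medium. NAC and doxorubicin served as controls. After a PBS wash, cells were loaded with 20 μM DCFH-DA for 30 min, washed, and held 1 h in phenol red-free DMEM. Fluorescence read at ex 485/em 535 nm and normalized to SRB in the same well. Reported as % of untreated control, n ≥ 3, two-tailed t-test with unequal variances.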

HT‐29 [12] = experiment: Intracellular ROS assay; format: cell-based; conditions: for activity at 1 µM / activity at 10 µM: Homo sapiens, HT-29, read-out: Intracellular ROS, percentage compared to the untreated control cells (ROS/SRB); for change of intracellular ROS in words: HT‐29, vs untreated control, 10 and 1 μM
How it was run: as §3

Caco‐2 [13] = experiment: Intracellular ROS assay; format: cell-based; conditions: for activity at 1 µM / activity at 10 µM: Homo sapiens, Caco-2, read-out: Intracellular ROS, percentage compared to the untreated control cells (ROS/SRB); for change of intracellular ROS in words: Caco‐2, vs untreated control, 10 and 1 μM
How it was run: as §3

EA.hy926 [14] = experiment: Intracellular ROS assay; format: cell-based; conditions: for activity at 1 µM / activity at 10 µM: Homo sapiens, EA.hy 926, read-out: Intracellular ROS, percentage compared to the untreated control cells (ROS/SRB)
How it was run: as §3

Structure (SMILES)	solubility at 90 min [1] [µM]	solubility at 24 h [1] [µM]	FRAP (Trolox equivalent per μM) [2] [Trolox equivalent per μM]	FRAP (curcumin equivalent per μM) [2]	IC50 (HepG2 [3]) [µM]	IC50 (HT‐29 [4]) [µM]	IC50 (Caco‐2 [5]) [µM]	IC50 (EA.hy926 [6]) [µM]	IC50 (HepG2 [7]) [µM]	IC50 (HT‐29 [8]) [µM]	IC50 (Caco‐2 [9]) [µM]	IC50 (EA.hy926 [10]) [µM]	activity at 1 µM (HepG2 [11]) [%]	activity at 10 µM (HepG2 [11]) [%]	activity at 1 µM (HT‐29 [12]) [%]	activity at 10 µM (HT‐29 [12]) [%]	activity at 1 µM (Caco‐2 [13]) [%]	activity at 10 µM (Caco‐2 [13]) [%]	activity at 1 µM (EA.hy926 [14]) [%]	activity at 10 µM (EA.hy926 [14]) [%]	other results
COc1cc(/C=C/C(=O)/C=C(O)/C=C/c2c[nH]c3ccccc23)ccc1O [3 g, (1E,4Z,6E)‐5‐Hydroxy‐1‐(4‐hydroxy‐3‐methoxyphenyl)‐7‐(1H‐indol‐3‐yl)hepta‐1,4,6‐trien‐3‐one]	7.6 ± 0.9 (≈ 2.75 µg/mL)	13.2 ± 0.3 (≈ 4.77 µg/mL)	0.44	0.42 curcumin equivalent per μM	19.5 ± 0.6	12.9 ± 0.9	5.8 ± 0.3	19 ± 0.4	13.5 ± 1.1	40.5 ± 4.3	37.9 ± 1.8	45.1 ± 2.6	111 ± 14.5	104 ± 12	85.7 ± 1.3	90.4 ± 5.1	102 ± 11.3	111 ± 3.1	129 ± 9.2	92.7 ± 6.1	–
CC(=O)N[C@@H](CS)C(=O)O [NAC, N‐acetyl‐L‐cysteine, reference compound]	–	–	–	–	–	–	–	–	–	–	–	–	77.1 ± 7.8	63.1 ± 4.3	82.7 ± 3.4	75.3 ± 3.3	83.7 ± 6.2	83.5 ± 5.1	84.2 ± 4.8	76.6 ± 8.3	change of intracellular ROS in words (HepG2 [11]): significant decrease in ROS generation; change of intracellular ROS in words (HT‐29 [12]): significant decrease in ROS generation; change of intracellular ROS in words (Caco‐2 [13]): significant decrease in ROS generation; change of intracellular ROS in words (EA.hy926 [14]; EA.hy926, vs untreated control, 10 and 1 μM): significant decrease in ROS generation
COc1cc(/C=C/C(=O)/C=C(O)/C=C/c2cccnc2)ccc1O [3 a, (1E,4Z,6E)‐5‐Hydroxy‐1‐(4‐hydroxy‐3‐methoxyphenyl)‐7‐(pyridin‐3‐yl)hepta‐1,4,6‐triene‐3‐one]	8.1 ± 1.6 (≈ 2.62 µg/mL)	14.5 ± 1.1 (≈ 4.69 µg/mL)	0.42	0.40 curcumin equivalent per μM	14.1 ± 0.3	17.9 ± 0.1	14.6 ± 2	8.5 ± 0.4	16.8 ± 0.9	20.9 ± 0.9	25 ± 1.8	3.8	116 ± 12.8	82.3 ± 1.9	83.2 ± 3.2	89.9 ± 4.3	106 ± 8.4	120 ± 8.7	123 ± 9.5	95.5 ± 5.1	change of intracellular ROS in words (HepG2 [11]): significantly decreased ROS signal; change of intracellular ROS in words (HT‐29 [12]): significantly decreased ROS signal; change of intracellular ROS in words (Caco‐2 [13]): significantly increased ROS production
Cc1c(C)c2c(c(C)c1O)CC[C@@](C)(CCC[C@H](C)CCC[C@H](C)CCCC(C)C)O2 [α‐Tocopherol, α‐tocopherol, reference compound]	–	–	0.70	0.68 curcumin equivalent per μM	–	–	–	–	–	–	–	–	–	–	–	–	–	–	–	–	–
O=C1O[C@H]([C@@H](O)CO)C(O)=C1O [Ascorbic acid, ascorbic acid, reference compound]	–	–	0.60	0.57 curcumin equivalent per μM	–	–	–	–	–	–	–	–	–	–	–	–	–	–	–	–	–
Cc1c(C)c2c(c(C)c1O)CCC(C)(C(=O)O)O2 (stereo not drawn) [Trolox, reference compound]	–	–	–	1.00 curcumin equivalent per μM	–	–	–	–	–	–	–	–	–	–	–	–	–	–	–	–	–
